# From ChEMBL document CHEMBL4513216, “Probing the Open Global Health Chemical Diversity Library for Multistage-Active Starting Points for Next-Generation Antimalarials” (ACS Infect Dis, 2020)
# Experiment: Toxicity liver stage against HepG2, at 10uM
# Assay type: cell-based
# Design: test concentration 10 uM, cell line HepG2-A16-CD81EGFP
# Conditions: human, HepG2-A16-CD81EGFP cells; read-out: INHIBITION
# In short: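 Uninfected HepG2-A16-CD81EGFP cells, 3 × 10^3 per well, 1536-well, plated on prespotted compound at 10 μM final, parasite-free screening media added to match infected plates; puromycin 10 μM positive, DMSO 0.5% negative; run in parallel with 48 h PbLuc assay at 37 °C, 5% CO2; viability by CellTiter-Glo luminescence, normalized to controls.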
row,SMILES,cytotoxicity at 10 µM [%]
1,CSC(C)(C)CNC(=O)NCC[S+]([O-])c1ccccc1 (stereo not given),15.5
2,Cc1ccc2[nH]c(=O)cc(C(=O)NCCCn3nccc3C3CC3)c2c1,-4.35
3,c1nc(N2CCOC(Cn3cncn3)C2)c2sccc2n1 (stereo not given),16.7
4,Cc1cc(-c2ccccc2C(=O)O)nc(C2CCCN(C(C)C)C2)n1 (stereo not given),-4.47
5,CC(C)n1cnnc1C1CCCN(S(=O)(=O)c2c[nH]cn2)C1 (stereo not given),-6.6
6,COc1cc(N2CCN(CC3CC3)c3nc(C)ccc3C2)ncn1,-101
7,COCCn1cnnc1Cn1ccnc1-c1ccsc1,8.61
8,Cc1nc(-c2ccsc2)ccc1C(=O)NCCC1CCCO1 (stereo not given),-9.75
9,O=C(c1ccc(COc2ccc(Cl)cc2)o1)N1N=CCC1(O)C(F)(F)F (stereo not given),30
10,COc1ccc(NC(C)C(=O)N2CCN(c3ccccc3)CC2)cn1 (stereo not given),9.75
11,CCC(Cn1ccnc1)n1cnc2c(C)csc2c1=O (stereo not given),-4.34
12,O=C1NC2(CCN(CC(=O)N3CCOCC3)CC2)Nc2ccc(Br)cc21,-0.445
13,COCCc1noc(CNCC2CCCN2c2cccnn2)n1 (stereo not given),4.33
14,O=C([C@H]1CN(CCc2ccccc2)C[C@H]2OCC[C@@H]12)N1CCCO1,-9.49
15,CC(C(=O)NCCN1CCCCC1)n1cncn1 (stereo not given),-3.37
16,CN1CCCC2(CCN(S(=O)(=O)c3c(Cl)nc4sccn34)C2)C1=O (stereo not given),12.4
17,Cc1n[nH]c(C)c1CCc1n[nH]c(=O)n1Cc1cccs1,-146
18,Cc1ccc(CNC(=O)CCNS(C)(=O)=O)cc1,-5.07
19,CN1CC(c2ccccc2)CC2(CCN(Cc3ncc[nH]3)CC2)C1 (stereo not given),-1.21
20,CC(C)(C)C(CCO)NC(=O)Nc1ccncc1 (stereo not given),-3.28
21,Nc1nccnc1C(=O)N(Cc1ccco1)CC1CCCO1 (stereo not given),8.13
22,CN(CCC(=O)N1CCCC(Cc2cccnc2)C1)Cc1cccnc1 (stereo not given),-9.41
23,c1cncc(N2CCCn3nnc(CN4CCCCC4)c3C2)c1,1.24
24,CC1=CCN(S(=O)(=O)c2cccc(C(=O)N3CCCN(C)CC3)c2)CC1,-2.36
25,CCc1cnc(N2CCC3(CC(=O)N(Cc4csc(C)n4)C3)C2)nc1 (stereo not given),-2.71
26,CC(C)N1CCc2onc(Cn3cccn3)c2C1,5.44
27,O=C(NCCN1CCOCC1)c1ccc(-n2ccc3ccccc32)s1,-1.27
28,Cc1nnc(SCCC(=O)N(C)Cc2ccc(F)cc2Cl)[nH]1,11.4

row,SMILES,cytotoxicity at 10 µM [%]
1,O[C@H]1[C@H](n2cc(CN3CCCC3)nn2)c2ccccc2C12CCNCC2,-3.76
2,CC(C)Cc1nc(OCC(N)=O)c(C#N)c2c1CCC2,75.7
3,Cc1cc(N2CCN(C(=O)[C@@H]3C[C@H]4C=C[C@@H]3C4)CC2)nc2ccccc12,-5.71
4,O=C(c1ccc(SC(F)F)cc1)N1CCOCC1c1ncon1 (stereo not given),4.79
5,CS(=O)(=O)N[C@@H]1CN(C(=O)c2cccnc2)[C@@H]2CCCO[C@@H]21,-81.8
6,Cc1ccc(C)c(NC(=O)Cn2cc(I)cn2)c1,7.72
7,CCN(Cc1cccc(C)c1)Cc1nc2c(cnn2C)c(=O)[nH]1,-21.6
8,CCC1=N[C@@]2(CC[C@@H]3CN(Cc4ccc(C)cc4)C[C@@H]32)C(=O)N1C,-95
9,CN(C)C(=O)CN1CCCCC1c1nc(N)ncc1-c1cccc(F)c1 (stereo not given),-3.68
10,CCC[C@H]1CN(CCOC)C[C@@H]1NC(=O)Cn1cc(C)cn1,4.83
11,Cc1ccc(C2CN(C(=O)c3ccn(C)c(=O)c3)CCO2)nc1 (stereo not given),-17
12,CN(Cc1nnc2ccccn12)C(=O)NC1CCCCC1,-5.97
13,CC(=O)N1CCc2nc(N3CCCC3)nc(C)c2C1,-0.567
14,Cc1nc2ccc(Cl)cn2c1CN1CCN(S(=O)(=O)N2CCCC2)CC1,16.6
15,CCCc1cc(C(=O)NCCCC(=O)N2Cc3ccccc3C2)[nH]n1,8.81
16,COc1ccccc1CC(C)(C)NC(=O)CN(C)C(C)C,3.04
17,Cc1nc(CN2CCC(N(C)Cc3noc(C4CC4)n3)C2)oc1C (stereo not given),-11.1
18,c1ccc(CN2CC[C@@H]3O[C@H](COCc4ccncc4)CC[C@@H]32)nc1,3.5
19,Cc1n[nH]c2nc(-c3cc(Br)ccc3O)cc(C(=O)O)c12,0.0962
20,Cc1cc2c(cc1NC(=O)NCC(C)C)OCO2,1.01
21,CC(C)c1cc(NC(=O)CN2CCCC2Cn2cncn2)on1 (stereo not given),-4.05
22,CCNc1nc(-c2cccnc2)c(-c2ccnc(N3CCOCC3)n2)s1,-10.1
23,CN(Cc1c(F)cccc1Cl)C(=O)CN(C)C1CCc2ccccc21 (stereo not given),11.3
24,Cc1cc(N2CCN(C(=O)Cc3ccc4c(c3)OCO4)CC2)cc(C)n1,-18
25,CC(C)n1cc(S(=O)(=O)N2CCCCCC2)cn1,10
26,CCc1ccc(NC(=O)CCN2CC(n3nc(C)cc3C)C2)cc1,-8.03
27,OC1(Cn2ccc3ncccc32)CCN(Cc2ccccc2F)CC1,-5.33
